Laboratory results taken from ChEMBL document CHEMBL1938348, “Novel inhibitors of surface layer processing in Clostridium difficile” (Bioorg Med Chem, 2012).
The source made the active and inactive calls. The calls are words filed in the database; no cut-off is given here. Where a SMILES comes first, the peptide text is derived from it. The star is where a group is joined. X1 = CCOC(=O)/C=C/[C@H](CO)N*

Assays:
Details in all cases: Clostridioides difficile
[1] = target: T1, Precursor of the S-layer proteins (Clostridium difficile (strain 630)) (UniProt Q183M8); experiment: Inhibition of Clostridium difficile 630 S-layer processing of slpA at 100 uM by Western blot analysis
T1 sequence (whole entry): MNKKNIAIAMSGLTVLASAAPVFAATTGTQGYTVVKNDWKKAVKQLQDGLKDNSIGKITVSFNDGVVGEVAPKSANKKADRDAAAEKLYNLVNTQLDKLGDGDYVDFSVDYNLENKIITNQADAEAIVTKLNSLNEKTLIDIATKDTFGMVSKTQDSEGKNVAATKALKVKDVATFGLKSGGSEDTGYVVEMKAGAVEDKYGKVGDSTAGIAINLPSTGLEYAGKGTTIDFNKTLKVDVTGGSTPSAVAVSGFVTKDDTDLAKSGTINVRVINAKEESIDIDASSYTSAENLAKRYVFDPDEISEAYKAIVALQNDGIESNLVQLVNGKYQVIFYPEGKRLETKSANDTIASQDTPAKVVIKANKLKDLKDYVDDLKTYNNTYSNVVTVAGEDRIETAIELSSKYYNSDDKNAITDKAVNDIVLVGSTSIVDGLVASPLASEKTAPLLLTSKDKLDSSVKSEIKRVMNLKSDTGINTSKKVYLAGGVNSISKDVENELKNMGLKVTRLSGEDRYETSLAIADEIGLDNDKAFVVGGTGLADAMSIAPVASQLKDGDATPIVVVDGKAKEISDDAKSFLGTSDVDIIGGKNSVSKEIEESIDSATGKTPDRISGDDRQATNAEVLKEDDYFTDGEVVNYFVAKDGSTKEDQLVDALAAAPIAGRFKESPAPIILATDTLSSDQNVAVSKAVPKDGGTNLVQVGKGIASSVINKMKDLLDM
In short: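 C. difficile strain 630 grown overnight (16 h), anaerobic, 37 °C, in BHI with compound at 100 µM or DMSO vehicle. Surface layer proteins extracted with 0.2 M glycine–HCl pH 2.2 (30 min, room temperature), run on SDS–PAGE and semi-dry blotted to PVDF. Probed with rabbit anti-LMW SLP (1/200,000), then goat anti-rabbit-HRP (1/2000). Chemiluminescence read-out.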

[2] = target: T2, Cell surface protein (Clostridium difficile (strain 630)) (UniProt Q183M1); experiment: Binding affinity to Clostridium difficile 630 higher molecular weight cwp84 by Western blot analysis
T2 sequence (whole entry): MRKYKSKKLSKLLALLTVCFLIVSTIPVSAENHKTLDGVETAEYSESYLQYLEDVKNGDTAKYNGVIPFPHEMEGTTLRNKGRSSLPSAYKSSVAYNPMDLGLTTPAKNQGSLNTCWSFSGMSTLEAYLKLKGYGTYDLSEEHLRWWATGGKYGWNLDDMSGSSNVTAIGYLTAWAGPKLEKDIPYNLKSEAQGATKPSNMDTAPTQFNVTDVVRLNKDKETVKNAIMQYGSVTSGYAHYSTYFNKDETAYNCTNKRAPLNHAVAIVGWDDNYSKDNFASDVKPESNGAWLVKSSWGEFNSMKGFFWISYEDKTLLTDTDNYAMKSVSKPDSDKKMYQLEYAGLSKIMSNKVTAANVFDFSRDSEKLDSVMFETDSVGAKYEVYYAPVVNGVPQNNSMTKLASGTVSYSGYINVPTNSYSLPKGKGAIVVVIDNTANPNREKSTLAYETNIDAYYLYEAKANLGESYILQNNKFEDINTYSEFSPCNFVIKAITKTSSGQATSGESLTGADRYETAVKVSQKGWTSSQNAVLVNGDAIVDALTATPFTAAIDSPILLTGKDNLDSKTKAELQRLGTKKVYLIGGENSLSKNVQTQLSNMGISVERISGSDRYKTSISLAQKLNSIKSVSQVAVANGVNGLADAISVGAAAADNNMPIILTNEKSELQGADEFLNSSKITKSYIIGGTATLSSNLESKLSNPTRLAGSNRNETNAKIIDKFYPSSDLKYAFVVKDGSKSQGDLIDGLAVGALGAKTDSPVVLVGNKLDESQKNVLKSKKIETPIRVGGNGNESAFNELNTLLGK

[3] = target: T2, Cell surface protein (Clostridium difficile (strain 630)); experiment: Binding affinity to Clostridium difficile 630 cwp84 at lower band by Western blot analysis
[4] = target: T2, Cell surface protein (Clostridium difficile (strain 630)); experiment: Binding affinity to Clostridium difficile 630 cwp84 at 74 kDa by Western blot analysis

| inhibition [1] | Activity [2] | Activity [3] | Activity [4] | SMILES |
| --- | --- | --- | --- | --- |
| inactive | – | – | – | CCOC(=O)/C=C/C(=O)N[C@@H](CCCNC(=N)N)C(=O)NCCOCCOCCOCCNC(=O)CCCC[C@@H]1SC[C@@H]2NC(=O)N[C@@H]21 |
| inactive | – | – | – | CCOC(=O)/C=C/C(=O)N[C@@H](CO)C(=O)NCCOCCOCCOCCNC(=O)CCCC[C@@H]1SC[C@@H]2NC(=O)N[C@@H]21 |
| Active | – | – | – | N=C(N)NCCC[C@H](NC(=O)CCl)C(=O)NCCOCCOCCOCCNC(=O)CCCC[C@@H]1SC[C@@H]2NC(=O)N[C@@H]21 |
| Active | – | – | – | C[C@H](NC(=O)CCl)C(=O)NCCOCCOCCOCCNC(=O)CCCC[C@@H]1SC[C@@H]2NC(=O)N[C@@H]21 |
| Active | inactive | Active | – | CCOC(=O)/C=C/[C@H](CO)NC(=O)[C@H](CC(C)C)NC(=O)[C@H](CCCCNC(=O)CCCC[C@@H]1SC[C@@H]2NC(=O)N[C@@H]21)NC(C)=O |
| Active | Active | – | Active | CC(C)C[C@H](NC(=O)CCl)C(=O)N[C@@H](CCCNC(=N)N)C(=O)NCCOCCOCCOCCNC(=O)CCCC[C@@H]1SC[C@@H]2NC(=O)N[C@@H]21 |
| Active | – | – | – | O=C(CCCC[C@@H]1SC[C@@H]2NC(=O)N[C@@H]21)NCCOCCOCCOCCNC(=O)[C@H](CO)NC(=O)CCl |
| inactive | – | – | – | CCOC(=O)/C=C/C(=O)N[C@@H](C)C(=O)NCCOCCOCCOCCNC(=O)CCCC[C@@H]1SC[C@@H]2NC(=O)N[C@@H]21 |
| inactive | – | – | – | CCOC(=O)/C=C/C(=O)N[C@@H](CC(C)C)C(=O)N[C@@H](CCCNC(=N)N)C(=O)NCCOCCOCCOCCNC(=O)CCCC[C@@H]1SC[C@@H]2NC(=O)N[C@@H]21 |
| Active | inactive | Active | – | CCOC(=O)/C=C/[C@H](CO)NC(=O)[C@H](Cc1ccc(O)cc1)NC(=O)[C@H](CCCCNC(=O)CCCC[C@@H]1SC[C@@H]2NC(=O)N[C@@H]21)NC(C)=O |

| SMILES | inhibition [1] | Activity [2] | Activity [3] | Activity [4] |
| --- | --- | --- | --- | --- |
| O=C(CCCC[C@@H]1SC[C@@H]2NC(=O)N[C@@H]21)NCCOCCOCCOCCNC(=O)[C@H](CO)NC(=O)CF | inactive | – | – | – |
| CC(C)C[C@H](NC(=O)CF)C(=O)N[C@@H](CCCNC(=N)N)C(=O)NCCOCCOCCOCCNC(=O)CCCC[C@@H]1SC[C@@H]2NC(=O)N[C@@H]21 | inactive | – | – | – |
| CCOC(=O)/C=C/[C@H](CO)NC(=O)[C@H](CCCCN)NC(=O)[C@@H](NC(=O)[C@H](CCC(=O)O)NC(=O)[C@H](CC(C)C)NC(C)=O)[C@@H](C)O (Ac-LETK-X1) | Active | – | – | – |
| C[C@H](NC(=O)CF)C(=O)NCCOCCOCCOCCNC(=O)CCCC[C@@H]1SC[C@@H]2NC(=O)N[C@@H]21 | inactive | – | – | – |
| N=C(N)NCCC[C@H](NC(=O)CF)C(=O)NCCOCCOCCOCCNC(=O)CCCC[C@@H]1SC[C@@H]2NC(=O)N[C@@H]21 | inactive | – | – | – |
